A selection: hits, their analogues and other compounds. The true share with any hit is near 0.79%.
hIAP activ: human IAP activation; P09923; purified human IAP, CDP-Star luminescence, 30 min; active compounds read high; 1 = vehicle-only enzyme, 0 = enzyme-free background; activation factor at 10 µM; 0.16% of 330,000 active;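 active means activation factor of the enzyme at least 2-fold when tested at 20 µM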
Target sequence (P09923 whole entry, looked up): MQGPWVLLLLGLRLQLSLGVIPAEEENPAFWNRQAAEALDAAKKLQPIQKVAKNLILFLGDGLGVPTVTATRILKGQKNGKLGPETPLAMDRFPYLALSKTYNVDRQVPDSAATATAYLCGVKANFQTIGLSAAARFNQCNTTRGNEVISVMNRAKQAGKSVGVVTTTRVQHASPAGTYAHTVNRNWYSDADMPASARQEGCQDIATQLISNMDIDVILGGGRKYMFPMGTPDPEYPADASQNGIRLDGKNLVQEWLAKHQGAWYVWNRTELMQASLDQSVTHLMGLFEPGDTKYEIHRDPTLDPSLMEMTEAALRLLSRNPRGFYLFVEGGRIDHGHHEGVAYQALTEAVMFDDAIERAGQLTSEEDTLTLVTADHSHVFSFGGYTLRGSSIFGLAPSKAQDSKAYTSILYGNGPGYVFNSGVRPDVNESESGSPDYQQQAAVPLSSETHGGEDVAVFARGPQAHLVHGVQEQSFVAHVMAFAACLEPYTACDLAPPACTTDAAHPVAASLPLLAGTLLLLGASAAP
bIAP inhibitor: blocks bovine intestinal alkaline phosphatase activity; purified bovine IAP, CDP-star luminescence, 30 min; inhibition, % at 20 µM; 190,000 tested, under 10 active;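 active means over 50% inhibition of intestinal alkaline phosphatase at 20 µM in the single-dose screen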
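System: Purified bovine intestinal alkaline phosphatase (IAP) enzyme | Input: IAP diluted 1/65,000,000 in the well | Also added: CDP-star chemiluminescent phosphatase substrate, 30 µM final | Dosing: 20 µM single dose | Times: Enzyme reaction for 30 min at room temperature | Detection: Luminescence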
hIAP block: human IAP inhibition; 0.12% of 330,000 active; inhibition, % at 10 µM; P09923; purified IAP, CDP-Star luminescence, 30 min; AID 2544;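 active means inhibition reaching a set limit with compound at 10 µM in the primary screen, cut at about 35% in these data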;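 further: plate controls were DMSO wells with enzyme for no effect and no-enzyme buffer wells for full effect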
mIAP act: increases mouse intestinal alkaline phosphatase activity; muIAP, CDP-Star luminescence, 30 min; active compounds read high; 1 = vehicle-only enzyme signal, 0 = enzyme-free wells; activation factor at 10 µM; 0.24% of 330,000 active; AID 2805;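 active means activation factor of at least 2 at 20 µM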
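Assay system: mouse IAP enzyme; Reagent: CDP-Star chemiluminescent phosphatase substrate; Compound: DMSO-dissolved test compounds; Incubation: 30 min, room temperature; Technique: luminescence from enzymatic CDP-Star hydrolysis; Controls: DMSO-only wells and no-enzyme negative control.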
mIAP block: mouse IAP inhibition | inhibition, % at 10 µM | AID 2806 | purified mouse IAP, CDP-Star luminescence, 30 min | 0.2% of 330,000 active;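 active means inhibition of at least 40% at 10 µM in the primary screen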;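 further: plate controls were DMSO with enzyme for no effect and no enzyme wells for full effect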
bIAP act: intestinal alkaline phosphatase (bovine) activation | purified bovine IAP, CDP-star luminescence, 30 min; active compounds read high; fold of DMSO-control signal, blank-subtracted | activation factor at 20 µM | 0.17% of 200,000 active;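 active means activation factor of 2 or more at 20 µM, a signal rise over negative controls twice the positive control's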
* = called active by the depositor; i = inactive; nt = not tested or not shown.

SMILES	hIAP activ	bIAP inhibitor	hIAP block	mIAP act	mIAP block	bIAP act
NC(=O)c1nsc(C(=O)N(CCc2ccccc2)C(C(=O)NC2CCCC2)c2ccco2)c1N (stereo not drawn)	0.96	8	4	0.96	4	0.9
Cc1cc([N+](=O)[O-])cc(/C=N\NC(=O)C2COc3ccccc3O2)c1O (stereo not drawn)	1.3	nt	-34	0.58	42*	nt
C[C@@H]1CN([C@H](C)CO)C(=O)Cc2cc(NS(=O)(=O)c3ccc(Cl)cc3)ccc2O[C@H]1CN(C)Cc1ccc(C(F)(F)F)cc1	1	nt	-2	0.96	4	nt
CC1CCCCC1NC(=S)Nc1cccc(S(=O)(=O)N(C)C)c1 (stereo not drawn)	1.1	24	-12	2.9*	-192	0.8
Oc1ccc(/C=N/NC(=S)Nc2cccnc2)cc1O	0.72	-18	28	0.21	79*	1.2
O=S(=O)(c1ccc(NC(=S)Nc2ccccc2)cc1)N1CCOCC1	1.1	2	-6	1	-1	1
CCOC(=O)/C(O)=C(\C#N)c1nc2ccccc2[nH]1	0.9	-4	10	1	-1	1
CCOC(=O)C1CCN(C(=O)C2(NC(=O)Nc3ccccc3Cl)CCCCC2)CC1	1.1	-249	-12	1.2	-23	3.5*
CC(NC(=O)Nc1ccc(Cl)cc1)C(c1cccs1)N1CCOCC1 (stereo not drawn)	1.2	-20	-19	2.4*	-137	1.2
COc1ccc(CNC(=O)C(C)n2ccc3cc(S(=O)(=O)N4CCCCCC4)ccc32)cc1 (stereo not drawn)	1.4	nt	-38	2.1*	-107	nt
CCN(CC(=O)Nc1ccccc1C(F)(F)F)C(=O)CCOc1ccccc1C	1	nt	-4	1.1	-6	nt
CC(/C=C/c1ccco1)=N\NC(=O)c1cc(C)[nH]n1	1.2	-25	-22	0.59	41*	1.2
COC(=O)c1ccc(NC(=S)NC2CC3CCC2C3)cc1 (stereo not drawn)	1.1	-16	-15	3*	-202	1.2
O=C(Nc1ccccc1)Nc1ccc(S(=O)(=O)N2CCCCC2)cc1	0.94	17	6	2.4*	-140	0.8
CC(C)(C)OC(=O)NCCCCCc1cn([C@@H](CO)C(=O)NCCCCCCCCCCC(=O)N2CCN(C(=O)OC(C)(C)C)CC2)nn1	0.91	nt	9	1.1	-7	nt
N#Cc1cc2c(nc1SCc1cccc(Cl)c1)CCCCC2	1	26	-2	0.59	41*	0.7
COc1ccc(CNC(=S)NC(C)CCc2ccccc2)cc1 (stereo not drawn)	1	20	-1	2.4*	-140	0.8
O=C1CN(C(=O)c2ccccc2Cl)c2ccccc2N1	0.78	nt	22	1	-2	nt
Cc1cccc(C(=O)NC(C)C2CC3CCC2C3)c1 (stereo not drawn)	1.1	nt	-6	1	0	nt
CSc1ccccc1NC(=O)Nc1cccc(Cl)c1	0.91	6	9	2.1*	-113	0.9
Oc1cc(O)cc(/C=C/c2ccc(O)c(O)c2)c1	0.94	nt	6	0.22	78*	nt
COc1ccc(OC)c(NS(=O)(=O)c2ccc(NC(=O)C3COc4ccccc4O3)cc2)c1 (stereo not drawn)	0.86	12	14	0.97	3	0.9
Cc1ccc(S(=O)(=O)NNC(=O)C(O)(c2ccccc2)c2ccccc2)cc1	0.93	34	7	0.9	10	0.7
O=C(Nc1ccccc1)Nc1nc(-c2ccc(F)cc2)cs1	0.95	19	5	2.5*	-153	0.8
COc1cc(NC(=O)c2cccnc2)ccc1NC(=O)c1ccccc1Cl	0.99	nt	1	0.98	2	nt
SMILES	hIAP activ	bIAP inhibitor	hIAP block	mIAP act	mIAP block	bIAP act
CCOC(=O)[C@@H]1[C@H]2COc3ccccc3[C@H]2N2C(=O)N(c3ccc(OC)cc3)C(=O)[C@]12C	1	nt	0	1	-1	nt
Cc1ccc(NC(=O)N/C=C/c2ccc(Cl)cc2)cc1	1.2	nt	-24	2.3*	-131	0.5
CCOc1ccc(CNC(=O)C2Cc3cc(S(=O)(=O)N4CCCCC4)ccc3N2C(C)=O)cc1 (stereo not drawn)	1.1	nt	-12	1.1	-13	nt
COc1ccc(NC(=O)c2ccc3c(=O)n(Cc4ccco4)c(=S)[nH]c3c2)c(OC)c1	1.1	-12	-13	0.55	45*	1.1
Cc1ccc(NC(=O)Nc2ccc3c(c2)N(C)C(=O)CS3)cc1C	1.3	-5	-28	3.1*	-209	1
O=C(Nc1ccc(N2CCOCC2)cc1)c1ccc2nc(-c3ccco3)c(-c3ccco3)nc2c1	1.2	14	-18	0.92	8	0.9
CCN(CCNC(=O)C1CCN(Cc2nc(-c3cccc(Cl)c3)oc2C)CC1)c1ccccc1	0.9	-187	10	1.4	-39	2.9*
C[C@@H](C(=O)Nc1ccc2ccccc2c1)[C@@H]1C[C@@]1(C)[C@@H](NC(=O)OCc1ccccc1)c1ccccc1	1	nt	-3	2*	-104	nt
COc1cccc(NS(=O)(=O)c2cn(C)c(=O)n(C)c2=O)c1	0.84	-409	16	1.1	-6	5.1*
O=[N+]([O-])c1ccc(Cl)c2c1C1C=CCC1C(c1ccccn1)N2 (stereo not drawn)	0.97	18	3	0.81	19	0.8
C=CCn1c(Sc2ccccc2)nc2c1c(=O)[nH]c(=O)n2C	1.1	25	-14	0.99	1	0.8
CCOc1nc2cnccc2n(CC(=O)Nc2ccccc2F)c1=O	1	nt	-2	1	-1	nt
COc1ccc(Cl)cc1NC(=O)C(C)N1CCN(C/C=C/c2ccccc2)CC1 (stereo not drawn)	0.82	-234	18	1.1	-12	3.3*
FC(F)(F)c1cccc(NC(=S)NCc2ccccc2)c1	1.2	37	-23	2.2*	-120	0.6
COc1cc(CNCc2ccccn2)ccc1OCc1c(Cl)cccc1Cl	0.93	-146	7	1.4	-44	2.5*
COc1ccc(/C=C2/C(=O)N(c3ccccc3)N=C2C)cc1OC	1.2	nt	-25	0.95	5	nt
Cn1nc(C(=O)Nc2ccc3c(c2)OCCO3)c2ccccc2c1=O	0.94	nt	6	0.97	2	nt
CC(C)N1C(=S)SC(C)(C)C1NO (stereo not drawn)	0.91	-112	9	1	-2	2.1*
Cc1ccc(N/C(N)=N/c2nc(CSc3nnc(C)s3)cc(=O)[nH]2)c(C)c1	1.7	-111	-67	1.1	-8	2.1*
O=C(O)/C=C\C(=O)Nc1ccccc1C#Cc1ccc(Br)cc1	1.2	8	-18	1	0	0.9
C#CCOCCOCCOCCNc1nc(N2CCN(C(=O)C(Cc3cc4ccccc4[nH]3)n3cc(C(N)C(C)CC)nn3)CC2)nc(N2CCN(C(=O)C(Cc3cc4ccccc4[nH]3)n3cc(C(N)C(C)CC)nn3)CC2)n1 (stereo not drawn)	0.91	-292	9	1.8	-78	3.9*
Cc1cc(C)cc(SCc2noc(C(=O)NCC3CCCO3)c2C(=O)O)c1 (stereo not drawn)	1.1	6	-5	1	-2	0.9
CCN(CC)S(=O)(=O)c1ccc(O)c(NC(=O)c2ccc(N3CCOCC3)c([N+](=O)[O-])c2)c1	0.89	-14	11	1.1	-10	1.1
Cc1cccc(NC(=S)NC(C)CCc2ccccc2)c1 (stereo not drawn)	1.1	38	-8	2.2*	-117	0.6

Screening results from PubChem BioAssay.
